tested on: not listed separately; assay: Permeability of the compound by PAMPA; type: ADME; settings: read-out: permeability
Procedure, shortened: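 PAMPA with precoated trilayer lipid/oil/lipid membranes, donor wells holding 200 μM compound in PBS pH 7.4 (2% DMSO final), in triplicate. Incubated 5 h at room temperature. Donor and acceptor concentrations determined by UV plate reader or HPLC-UV against calibration curves. Pe and mass retention R calculated.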

For `CCCC[C@@H](NC(=O)[C@@H](CCCCN)NC(=O)[C@@H](CCCNC(=N)N)NC(=O)c1ccc(/C=C2\SC(=O)N(Cc3ccccc3)C2=O)cc1)C(N)=O`, which Papp is on record?
The Papp was 0.29 ×10⁻⁶ cm/s.

Which Papp does the source give for `CCCC[C@H](NC(=O)[C@H](CCCCN)NC(=O)[C@H](CCCNC(=N)N)NC(=O)c1ccc(/C=C2\SC(=O)N(c3ccc(C)cc3)C2=O)cc1)C(N)=O` here?
Its Papp is 0.66 ×10⁻⁶ cm/s.

tested on: Huh-7; assay: Cytotoxicity against human HuH7 cells at <50 uM after 48 hrs by firefly reporter assay; type: cell-based; settings: huh-7, 48 h
Procedure, shortened: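 Uninfected Huh-7 cells stably expressing firefly luciferase, seeded 5000/well and incubated overnight at 37 °C. Compound added at 1.56–50 μM, plus 100, 200 and 400 μM, then incubated as for infected cells (further 48 h after the 4 h point). Firefly luminescence read with 70 μM luciferin and 2 mM ATP. Mean of three wells as percent of DMSO control.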

Which Activity does the source give for `CCCC[C@H](NC(=O)[C@H](CCCCN)NC(=O)[C@H](CCCNC(=N)N)NC(=O)c1ccc(/C=C2\SC(=O)N(C)C2=O)cc1)C(N)=O` here?
The Activity was “Non-toxic”.

tested on: West Nile virus; assay: Inhibition of West Nile virus NS2B-NS3 protease expressed in Escherichia coli BL 21 (DE3) using Abz-Gly-Leu-Lys-Arg-Gly-Gly-3-(NO2)Tyr as substrate at 50 uM after 15 mins; settings: not given

With `CCCC[C@@H](NC(=O)[C@@H](CCCCN)NC(=O)[C@@H](CCCNC(=N)N)NC(=O)c1ccc(/C=C2\SC(=O)N(Cc3ccccc3)C2=O)cc1)C(N)=O` as the compound, how does the inhibition read?
Its inhibition is 47.5%.

Which inhibition does the source give for `CCCC[C@H](NC(=O)[C@H](CCCNC(=N)N)NC(=O)[C@H](CCCNC(=N)N)NC(=O)c1ccc(/C=C2\SC(=O)N(Cc3ccccc3)C2=O)cc1)C(N)=O` here?
Its inhibition is 74%.

With `CCCC[C@H](NC(=O)[C@H](CCCCN)NC(=O)[C@H](CCCNC(=N)N)NC(=O)c1ccc(/C=C2\SC(=O)N(C)C2=O)cc1)C(N)=O` as the compound, how does the inhibition read?
The inhibition was 38.1%.

With `CCCC[C@H](NC(=O)[C@H](CCCCN)NC(=O)[C@H](CCCNC(=N)N)NC(=O)c1ccc(/C=C2\SC(=O)N(C(C)C)C2=O)cc1)C(N)=O` as the compound, how does the inhibition read?
The inhibition was 30.9%.

Which inhibition does the source give for `O=C(O)c1ccc(/C=C2\SC(=O)N(Cc3ccccc3)C2=O)cc1` here?
Its inhibition is 22.1%.

For `CCCC[C@H](NC(=O)[C@H](CCCCN)NC(=O)[C@H](CCCNC(=N)N)NC(=O)c1ccc(/C=C2\SC(=S)N(c3ccccc3)C2=O)cc1)C(N)=O`, which inhibition is on record?
Its inhibition is 37.8%.

With `CCCC[C@H](NC(=O)[C@H](CCCCN)NC(=O)[C@H](CCCNC(=N)N)NC(=O)c1ccc(/C=C2\SC(=S)N(CCC)C2=O)cc1)C(N)=O` as the compound, how does the inhibition read?
Its inhibition is 52.7%.

Which inhibition does the source give for `CCCC[C@H](NC(=O)[C@H](CCCCN)NC(=O)[C@H](CCCNC(=N)N)NC(=O)c1ccc(/C=C2\SC(=O)N(CC)C2=O)cc1)C(N)=O` here?
The inhibition was 48.5%.

Which inhibition does the source give for `CCCC[C@H](NC(=O)[C@H](CCCCN)NC(=O)[C@H](CCCNC(=N)N)NC(=O)c1ccc(/C=C2\SC(=O)N(c3ccc(C)cc3)C2=O)cc1)C(N)=O` here?
The inhibition was 42.4%.

tested on: Dengue virus; assay: Inhibition of Dengue virus NS2B-NS3 protease expressed in Escherichia coli BL 21 (DE3) using Abz-Nle-Lys-Arg-Arg-Ser-3-(NO2)Tyr as substrate at 50 uM after 15 mins; settings: not given

Which inhibition does the source give for `CCCC[C@@H](NC(=O)[C@@H](CCCCN)NC(=O)[C@@H](CCCNC(=N)N)NC(=O)c1ccc(/C=C2\SC(=O)N(Cc3ccccc3)C2=O)cc1)C(N)=O` here?
Its inhibition is 73.9%.

For `CCCC[C@H](NC(=O)[C@H](CCCNC(=N)N)NC(=O)[C@H](CCCNC(=N)N)NC(=O)c1ccc(/C=C2\SC(=O)N(Cc3ccccc3)C2=O)cc1)C(N)=O`, which inhibition is on record?
Its inhibition is 92.7%.

For `CCCC[C@H](NC(=O)[C@H](CCCCN)NC(=O)[C@H](CCCNC(=N)N)NC(=O)c1ccc(/C=C2\SC(=O)N(C)C2=O)cc1)C(N)=O`, which inhibition is on record?
Its inhibition is 91.1%.

For `CCCC[C@H](NC(=O)[C@H](CCCCN)NC(=O)[C@H](CCCNC(=N)N)NC(=O)c1ccc(/C=C2\SC(=O)N(C(C)C)C2=O)cc1)C(N)=O`, which inhibition is on record?
Its inhibition is 95.8%.

For `O=C(O)c1ccc(/C=C2\SC(=O)N(Cc3ccccc3)C2=O)cc1`, which inhibition is on record?
The inhibition was 30.7%.

Which inhibition does the source give for `CCCC[C@H](NC(=O)[C@H](CCCCN)NC(=O)[C@H](CCCNC(=N)N)NC(=O)c1ccc(/C=C2\SC(=S)N(c3ccccc3)C2=O)cc1)C(N)=O` here?
Its inhibition is 90%.

For `CCCC[C@H](NC(=O)[C@H](CCCCN)NC(=O)[C@H](CCCNC(=N)N)NC(=O)c1ccc(/C=C2\SC(=S)N(CCC)C2=O)cc1)C(N)=O`, which inhibition is on record?
Its inhibition is 94.2%.

For `CCCC[C@H](NC(=O)[C@H](CCCCN)NC(=O)[C@H](CCCNC(=N)N)NC(=O)c1ccc(/C=C2\SC(=O)N(CC)C2=O)cc1)C(N)=O`, which inhibition is on record?
The inhibition was 96.5%.

With `CCCC[C@H](NC(=O)[C@H](CCCCN)NC(=O)[C@H](CCCNC(=N)N)NC(=O)c1ccc(/C=C2\SC(=O)N(c3ccc(C)cc3)C2=O)cc1)C(N)=O` as the compound, how does the inhibition read?
Its inhibition is 93.8%.

target: Prothrombin (Homo sapiens) (UniProt P00734); assay: Inhibition of thrombin (unknown origin) using Boc-Val-Pro-Arg-AMC as substrate at 25 uM after 10 mins by continuous fluorimetric assay; settings: not given
Procedure, shortened: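 Thrombin (10 nM) preincubated 15 min with inhibitor (25 μM final) in 50 mM Tris-HCl pH 7.5, 150 mM NaCl, 0.05% Tween 20. Boc-Val-Pro-Arg-AMC then added to 50 μM (Km 16 μM). Fluorescence (ex 355 nm, em 460 nm) followed for 10 min as slope. Triplicate; percent inhibition versus no-inhibitor control.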

For `CCCC[C@@H](NC(=O)[C@@H](CCCCN)NC(=O)[C@@H](CCCNC(=N)N)NC(=O)c1ccc(/C=C2\SC(=O)N(Cc3ccccc3)C2=O)cc1)C(N)=O`, which inhibition is on record?
The inhibition was 11.1%.

For `CCCC[C@H](NC(=O)[C@H](CCCNC(=N)N)NC(=O)[C@H](CCCNC(=N)N)NC(=O)c1ccc(/C=C2\SC(=O)N(Cc3ccccc3)C2=O)cc1)C(N)=O`, which inhibition is on record?
The inhibition was 13.7%.

With `CCCC[C@H](NC(=O)[C@H](CCCCN)NC(=O)[C@H](CCCNC(=N)N)NC(=O)c1ccc(/C=C2\SC(=O)N(C)C2=O)cc1)C(N)=O` as the compound, how does the inhibition read?
Its inhibition is 9.2%.

With `CCCC[C@H](NC(=O)[C@H](CCCCN)NC(=O)[C@H](CCCNC(=N)N)NC(=O)c1ccc(/C=C2\SC(=O)N(C(C)C)C2=O)cc1)C(N)=O` as the compound, how does the inhibition read?
The inhibition was 10.6%.

With `O=C(O)c1ccc(/C=C2\SC(=O)N(Cc3ccccc3)C2=O)cc1` as the compound, how does the inhibition read?
The inhibition was 12.2%.

With `CCCC[C@H](NC(=O)[C@H](CCCCN)NC(=O)[C@H](CCCNC(=N)N)NC(=O)c1ccc(/C=C2\SC(=S)N(c3ccccc3)C2=O)cc1)C(N)=O` as the compound, how does the inhibition read?
The inhibition was 14.2%.

With `CCCC[C@H](NC(=O)[C@H](CCCCN)NC(=O)[C@H](CCCNC(=N)N)NC(=O)c1ccc(/C=C2\SC(=S)N(CCC)C2=O)cc1)C(N)=O` as the compound, how does the inhibition read?
The inhibition was 11%.

Which inhibition does the source give for `CCCC[C@H](NC(=O)[C@H](CCCCN)NC(=O)[C@H](CCCNC(=N)N)NC(=O)c1ccc(/C=C2\SC(=O)N(CC)C2=O)cc1)C(N)=O` here?
Its inhibition is 19%.

With `CCCC[C@H](NC(=O)[C@H](CCCCN)NC(=O)[C@H](CCCNC(=N)N)NC(=O)c1ccc(/C=C2\SC(=O)N(c3ccc(C)cc3)C2=O)cc1)C(N)=O` as the compound, how does the inhibition read?
Its inhibition is 13.8%.
